The source made the active and inactive calls. The rule behind the calls is not given here.
Legend:
Paracentrotus lividus [1] = test: Antimitotic activity against Paracentrotus lividus embryo assessed as cleavage alteration treated 10 to 25 mins post fertilization followed by 45 to 60 mins before the first mitotic cycle completion by sea urchin embryo assay; format: functional
Paracentrotus lividus [2] = test: Antimitotic activity against Paracentrotus lividus embryo assessed as cleavage arrest treated 10 to 25 mins post fertilization followed by 45 to 60 mins before the first mitotic cycle completion by sea urchin embryo assay; format: functional
Paracentrotus lividus [3] = test: Antimitotic activity against Paracentrotus lividus embryo assessed as embryo spinning treated 10 to 25 mins post fertilization followed by 45 to 60 mins before the first mitotic cycle completion by sea urchin embryo assay; format: functional
A549 [4] = test: Cytotoxicity against human A549 cells assessed as cell viability after 24 hrs by MTT assay; format: functional, cell-based; conditions: A549, 24 h
Outline: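 A549 human lung carcinoma cells; growth inhibition measured by MTT assay. IC50 derived from dose-response curves, mean ± SD of three independent experiments.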

Paracentrotus lividus [5] = test: Antimitotic activity against Paracentrotus lividus embryo assessed as cleavage arrest up to 4 uM […] followed by 45 to 60 mins before the first mitotic cycle completion by sea urchin embryo assay; format: functional, organism-based
Paracentrotus lividus [6] = test: Antimitotic activity against Paracentrotus lividus embryo assessed as embryo spinning up to 4 uM […] followed by 45 to 60 mins before the first mitotic cycle completion by sea urchin embryo assay; format: functional, organism-based
Paracentrotus lividus [7] = test: Antimitotic activity against Paracentrotus lividus embryo assessed as cleavage alteration up to 4 uM […] followed by 45 to 60 mins before the first mitotic cycle completion by sea urchin embryo assay; format: functional, organism-based
A549 [8] = test: Inhibition of microtubule polymerization in human A549 cells assessed as total disruption of interphase microtubule network at 0.1 uM after 8 hrs by immunofluorescence microscopy; format: cell-based
Outline: (§1)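 A549 cells incubated 8 h with compound at 0.1, 0.5, 1 and 5 μM; DMSO vehicle as negative control. Microtubules labelled by indirect immunofluorescence and examined by fluorescence microscopy. Value is the concentration giving total interphase microtubule disassembly, from three independent experiments.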

A549 [9] = test: Inhibition of microtubule polymerization in human A549 cells assessed as total disruption of interphase microtubule network at 0.5 uM after 8 hrs by immunofluorescence microscopy; format: cell-based; outline: as §1
A549 [10] = test: Inhibition of microtubule polymerization in human A549 cells assessed as total disruption of interphase microtubule network at 1 uM after 8 hrs by immunofluorescence microscopy; format: cell-based; outline: as §1
A549 [11] = test: Inhibition of microtubule polymerization in human A549 cells assessed as total disruption of interphase microtubule network at 5 uM after 8 hrs by immunofluorescence microscopy; format: cell-based; outline: as §1
A549 [12] = test: Inhibition of microtubule polymerization in human A549 cells assessed as total disruption of interphase microtubule network at > 5 uM after 8 hrs by immunofluorescence microscopy; format: cell-based
A549 [13] = test: Cell cycle arrest in human A549 cells assessed as accumulation of cells in G2/M phase after 24 hrs by propidium iodide staining-based flow cytometry; format: functional; conditions: A549, 24 h
A549 [14] = test: Induction of apoptosis in human A549 cells assessed as early apoptotic cells at 10 to 100 nM after 48 hrs by annexin-V FITC/7-ADD staining-based flow cytometric analysis; format: functional, cell-based
A549 [15] = test: Induction of apoptosis in human A549 cells assessed as necrotic cells at 10 to 100 nM after 48 hrs by annexin-V FITC/7-ADD staining-based flow cytometric analysis; format: functional, cell-based
A549 [16] = test: Induction of apoptosis in human A549 cells assessed as late apoptotic cells at 10 to 100 nM after 48 hrs by annexin-V FITC/7-ADD staining-based flow cytometric analysis; format: functional, cell-based

## O=C1OCC2=C1C(c1ccc3c(c1)OCO3)c1c(ccc3ccccc13)N2 (stereo unspecified)
Paracentrotus lividus [1]
  EC: >4000 nM
Paracentrotus lividus [2]
  EC: >4000 nM
Paracentrotus lividus [3]
  EC: >4000 nM

## COc1cc([C@H]2C3=C(COC3=O)Nc3cc4c(cc32)OCO4)cc2c1OCO2
Paracentrotus lividus [1]
  EC: 5 nM
Paracentrotus lividus [2]
  EC: 50 nM

## COc1cc(C2C3=C(COC3=O)Nc3c2ccc2c3CCCC2)cc2c1OCO2 (stereo unspecified)
Paracentrotus lividus [1]
  EC: 5 nM
A549 [4]
  IC50: 159 nM
Paracentrotus lividus [2]
  EC: 50 nM
Paracentrotus lividus [3]
  EC: 100 nM

## COc1cc(C2C3=C(COC3=O)Nc3cn(C)nc32)cc(OC)c1OC (stereo unspecified)
Paracentrotus lividus [5]
  Activity: inactive
Paracentrotus lividus [6]
  Activity: inactive
Paracentrotus lividus [7]
  Activity: inactive

## COc1ccc(C2C3=C(O)OCC3=Nc3cc4c(cc32)OCO4)cc1 (stereo unspecified)
Paracentrotus lividus [1]
  EC: 50 nM
A549 [4]
  IC50: > 3200 nM
Paracentrotus lividus [2]
  EC: 200 nM
Paracentrotus lividus [3]
  EC: 2000 nM

## COc1cccc(C2C3=C(O)OCC3=Nc3cc4c(cc32)OCO4)c1 (stereo unspecified)
Paracentrotus lividus [1]
  EC: 5 nM
Paracentrotus lividus [2]
  EC: 20 nM
Paracentrotus lividus [3]
  EC: 100 nM

## COc1cc(C2C3=C(O)OCC3=Nc3cc4c(cc32)OCCO4)cc(OC)c1OC (stereo unspecified)
A549 [8]
  inhibition: Active
A549 [9]
  inhibition: Active
Paracentrotus lividus [1]
  EC: 200 nM
A549 [4]
  IC50: 9.2 nM
A549 [10]
  inhibition: Active
A549 [11]
  inhibition: Active
Paracentrotus lividus [2]
  EC: 1000 nM
Paracentrotus lividus [3]
  EC: 1000 nM

## COc1cc(C2C3=C(COC3=O)Nc3cn(C)nc32)cc2c1OCO2 (stereo unspecified)
Paracentrotus lividus [5]
  Activity: inactive
Paracentrotus lividus [6]
  Activity: inactive
Paracentrotus lividus [7]
  Activity: inactive

## COc1cc(C2C3=C(COC3=O)Nc3[nH]ncc32)cc(OC)c1OC (stereo unspecified)
Paracentrotus lividus [5]
  Activity: inactive
Paracentrotus lividus [6]
  Activity: inactive
Paracentrotus lividus [7]
  Activity: inactive

## COc1cc(C2C3=C(COC3=O)Nc3ccccc32)cc2c1OCO2 (stereo unspecified)
Paracentrotus lividus [1]
  EC: 20 nM
A549 [4]
  IC50: 534 nM
Paracentrotus lividus [2]
  EC: 200 nM
Paracentrotus lividus [3]
  EC: 2000 nM
A549 [12]
  inhibition: Active

## COc1ccc(C2C3=C(COC3=O)Nc3[nH]ncc32)cc1 (stereo unspecified)
Paracentrotus lividus [5]
  Activity: inactive
Paracentrotus lividus [6]
  Activity: inactive
Paracentrotus lividus [7]
  Activity: inactive

## COc1c(C2C3=C(COC3=O)Nc3cc4c(cc32)OCO4)cc2c(c1OC)OCO2 (stereo unspecified)
Paracentrotus lividus [1]
  EC: 100 nM
Paracentrotus lividus [2]
  EC: 500 nM
Paracentrotus lividus [3]
  EC: 4000 nM

## COc1cc(C2C3=C(COC3=O)Nc3[nH]nc(C)c32)cc(OC)c1OC (stereo unspecified)
Paracentrotus lividus [5]
  Activity: inactive
Paracentrotus lividus [6]
  Activity: inactive
Paracentrotus lividus [7]
  Activity: inactive

## COc1cc([C@@H]2C3=C(COC3=O)Nc3cc4c(cc32)OCO4)cc2c1OCO2
Paracentrotus lividus [1]
  EC: 50 nM
Paracentrotus lividus [2]
  EC: 200 nM
Paracentrotus lividus [3]
  EC: 50 nM

## COc1ccc2c(c1)C(c1cc(OC)c3c(c1)OCO3)C1=C(COC1=O)N2 (stereo unspecified)
A549 [8]
  inhibition: Active
A549 [9]
  inhibition: Active
Paracentrotus lividus [1]
  EC: 10 nM
A549 [4]
  IC50: 282 nM
A549 [10]
  inhibition: Active
A549 [11]
  inhibition: Active
Paracentrotus lividus [2]
  EC: 50 nM
Paracentrotus lividus [3]
  EC: 500 nM

## COc1cc(-c2c3c(nc4c5c(ccc24)CCC5)COC3=O)cc2c1OCO2
Paracentrotus lividus [1]
  EC: 100 nM
Paracentrotus lividus [2]
  EC: >4000 nM
Paracentrotus lividus [3]
  EC: >5000 nM

## COc1c(C2C3=C(COC3=O)Nc3[nH]nc(C)c32)cc2c(c1OC)OCO2 (stereo unspecified)
Paracentrotus lividus [5]
  Activity: inactive
Paracentrotus lividus [6]
  Activity: inactive
Paracentrotus lividus [7]
  Activity: inactive

## COc1cc(C2C3=C(COC3=O)Nc3cc4c(cc32)OCO4)c(OC)c(OC)c1OC (stereo unspecified)
A549 [8]
  inhibition: Active
A549 [9]
  inhibition: Active
Paracentrotus lividus [1]
  EC: 1000 nM
A549 [4]
  IC50: 299 nM
A549 [10]
  inhibition: Active
A549 [11]
  inhibition: Active
Paracentrotus lividus [2]
  EC: 4000 nM
Paracentrotus lividus [3]
  EC: >10000 nM

## COc1cc(C2C3=C(COC3=O)Nc3cc4c(c(OC)c32)OCO4)cc2c1OCO2 (stereo unspecified)
Paracentrotus lividus [1]
  EC: 50 nM
A549 [4]
  IC50: 298 nM
Paracentrotus lividus [2]
  EC: 500 nM
Paracentrotus lividus [3]
  EC: 2000 nM
A549 [12]
  inhibition: Active

## COc1cc(OC)cc(C2C3=C(COC3=O)Nc3cc(OC)ccc32)c1 (stereo unspecified)
Paracentrotus lividus [1]
  EC: 2 nM
Paracentrotus lividus [2]
  EC: 10 nM
Paracentrotus lividus [3]
  EC: 200 nM

## COc1ccc(C2C3=C(COC3=O)Nc3cc4c(c(OC)c32)OCO4)cc1 (stereo unspecified)
Paracentrotus lividus [1]
  EC: 2000 nM
Paracentrotus lividus [2]
  EC: >2000 nM
Paracentrotus lividus [3]
  EC: >2000 nM

## COc1cc(-c2c3c(nc4cc5c(cc24)CCC5)COC3=O)cc2c1OCO2
Paracentrotus lividus [1]
  EC: 100 nM
Paracentrotus lividus [2]
  EC: 1000 nM
Paracentrotus lividus [3]
  EC: >5000 nM

## COc1cc(C2C3=C(COC3=O)Nc3[nH]nc(C)c32)c(OC)c2c1OCO2 (stereo unspecified)
Paracentrotus lividus [5]
  Activity: inactive
Paracentrotus lividus [6]
  Activity: inactive
Paracentrotus lividus [7]
  Activity: inactive

## COc1cc(C2C3=C(COC3=O)Nc3cc4c(c(OC)c32)OCO4)cc(OC)c1OC (stereo unspecified)
A549 [8]
  inhibition: Active
A549 [9]
  inhibition: Active
Paracentrotus lividus [1]
  EC: 2000 nM
A549 [4]
  IC50: 291 nM
A549 [10]
  inhibition: Active
A549 [11]
  inhibition: Active
Paracentrotus lividus [2]
  EC: >2000 nM
Paracentrotus lividus [3]
  EC: >2000 nM

## OC1=C2C(=Nc3cc4c(cc3C2c2ccc3c(c2)OCO3)OCO4)CO1 (stereo unspecified)
Paracentrotus lividus [1]
  EC: 10 nM
Paracentrotus lividus [2]
  EC: 50 nM
Paracentrotus lividus [3]
  EC: 200 nM

## COc1cc(C2C3=C(COC3=O)Nc3cc4c(cc32)OCCO4)cc2c1OCO2 (stereo unspecified)
A549 [8]
  inhibition: Active
A549 [9]
  inhibition: Active
Paracentrotus lividus [1]
  EC: 5 nM
A549 [4]
  IC50: 64.7 nM
A549 [10]
  inhibition: Active
A549 [11]
  inhibition: Active
Paracentrotus lividus [2]
  EC: 50 nM
Paracentrotus lividus [3]
  EC: 100 nM
A549 [13]
  EC50: 119 nM

## OC1=C2C(=Nc3cc4c(cc3C2c2ccccc2)OCO4)CO1 (stereo unspecified)
Paracentrotus lividus [1]
  EC: 5 nM
A549 [4]
  IC50: 63 nM
Paracentrotus lividus [2]
  EC: 20 nM
Paracentrotus lividus [3]
  EC: 100 nM

## COc1c(C2C3=C(COC3=O)Nc3cn(C)nc32)cc2c(c1OC)OCO2 (stereo unspecified)
Paracentrotus lividus [5]
  Activity: inactive
Paracentrotus lividus [6]
  Activity: inactive
Paracentrotus lividus [7]
  Activity: inactive

## COc1cc(C2C3=C(COC3=O)Nc3cc4c(cc32)OCO4)c(OC)c2c1OCO2 (stereo unspecified)
Paracentrotus lividus [1]
  EC: 1000 nM
Paracentrotus lividus [2]
  EC: 2000 nM
Paracentrotus lividus [3]
  EC: >5000 nM

## COc1cc(-c2c3c(nc4c5c(ccc24)CCCC5)COC3=O)cc2c1OCO2
Paracentrotus lividus [1]
  EC: 200 nM
Paracentrotus lividus [2]
  EC: 2000 nM
Paracentrotus lividus [3]
  EC: 5000 nM

## COc1cc(C2C3=C(COC3=O)Nc3cc4c(cc32)CCC4)cc2c1OCO2 (stereo unspecified)
A549 [8]
  inhibition: Active
A549 [9]
  inhibition: Active
Paracentrotus lividus [1]
  EC: 2 nM
A549 [4]
  IC50: 264 nM
A549 [10]
  inhibition: Active
A549 [11]
  inhibition: Active
Paracentrotus lividus [2]
  EC: 20 nM
Paracentrotus lividus [3]
  EC: 50 nM

## COc1cc(C2C3=C(COC3=O)Nc3cn(C)nc32)c(OC)c2c1OCO2 (stereo unspecified)
Paracentrotus lividus [5]
  Activity: inactive
Paracentrotus lividus [6]
  Activity: inactive
Paracentrotus lividus [7]
  Activity: inactive

## COC(=O)Nc1nc2cc(C(=O)c3cccs3)ccc2[nH]1
A549 [14]
  Activity: Active
A549 [15]
  Activity: Active
A549 [16]
  Activity: inactive

From ChEMBL document CHEMBL1914380, “Polyalkoxybenzenes from plants. 5. Parsley seed extract in synthesis of azapodophyllotoxins featuring strong tubulin destabilizing activity in the sea urchin embryo and cell culture assays” (J Med Chem, 2011)
